Results as given in ChEMBL document CHEMBL1138291, “Structure-activity studies of novel cyanoguanidine ATP-sensitive potassium channel openers for the treatment of overactive bladder” (J Med Chem, 2007).

Experiments:
[1] = Activity at Kir6.2 channel in Landrace pig bladder detrusor assessed as relaxation of electrically stimulated contraction; design: species or system Sus scrofa
[2] = Half life in dog at 100 nmol/kg, iv; assay type: ADME, organism-based, Canis lupus familiaris; details: in vivo
[3] = Plasma clearance in dog at 100 nmol/kg, iv; assay type: ADME, organism-based, Canis lupus familiaris
[4] = Tmax in dog at 100 nmol/kg, po; assay type: ADME, organism-based, Canis lupus familiaris; details: in vivo
[5] = Half life in dog at 100 nmol/kg, po; assay type: ADME, organism-based, Canis lupus familiaris; details: in vivo
[6] = Oral bioavailability in dog at 100 nmol/kg, po; assay type: ADME, organism-based, Canis lupus familiaris; details: in vivo
[7] = Half life in dog at 10 nmol/kg, iv; assay type: ADME, organism-based, Canis lupus familiaris; details: in vivo
[8] = Plasma clearance in dog at 10 nmol/kg, iv; assay type: ADME, organism-based, Canis lupus familiaris
[9] = Tmax in dog at 10 nmol/kg, po; assay type: ADME, organism-based, Canis lupus familiaris; details: in vivo
[10] = Half life in dog at 10 nmol/kg, po; assay type: ADME, organism-based, Canis lupus familiaris; details: in vivo
[11] = Oral bioavailability in dog at 10 nmol/kg, po; assay type: ADME, organism-based, Canis lupus familiaris; details: in vivo
Sus scrofa [12] = organism: Sus scrofa; test: Inhibition of unstable spontaneous bladder contractions in Landrace/Yorkshire pig bladder instability model; assay type: functional, organism-based
Sus scrofa [13] = test: Reduction of unstable spontaneous bladder contractions in Landrace/Yorkshire pig bladder instability model at 0.3 mg/kg, iv; assay type: functional; design: scale not given: the % may be the effect or the level left
Sus scrofa [14] = test: Reduction of unstable spontaneous bladder contractions in Landrace/Yorkshire pig bladder instability model at 1 mg/kg, iv; assay type: functional; design: scale not given: the % may be the effect or the level left
Sus scrofa [15] = test: Reduction of blood pressure in pig at 0.3 mg/kg, iv; assay type: functional; design: scale not given: the % may be the effect or the level left
Method in brief: (§1)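 Conscious obstructed, telemetered pigs held in restraint cage with 20 gauge venous catheters in both ears for dosing and blood sampling; mean arterial pressure recorded, averaged over post-dose period as percent change from baseline.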

Sus scrofa [16] = test: Reduction of blood pressure in pig at 1 mg/kg, iv; assay type: functional; design: scale not given: the % may be the effect or the level left; method in brief: as §1
Portal vein = test: Effect on rat portal vein; assay type: functional, tissue-based

CC(Cl)(Cl)C(NC(=O)c1cc(F)cc(F)c1)N/C(=N/C#N)Nc1ccc(C(F)(F)F)nc1 (stereo unspecified)
Log EC50 [1]: -5.54 | half-life [2]: 5.5 h | clearance [3]: 1 mL/min/kg | Tmax [4]: 0.7 h | half-life [5]: 6.9 h | bioavailability [6]: 100%

Cc1ccc(C(=O)NC(N/C(=N/C#N)Nc2ccc(C(F)(F)F)nc2)C(C)(Cl)Cl)cc1 (stereo unspecified)
Log EC50 [1]: -5.15

CC(Cl)(Cl)C(NC(=O)c1cc(Cl)cc(Cl)c1)N/C(=N/C#N)Nc1ccc(Cl)nc1 (stereo unspecified)
Log EC50 [1]: -5.44

CC(Cl)(Cl)C(NC(=O)c1ccc(Cl)cc1)N/C(=N/C#N)Nc1ccc(F)nc1 (stereo unspecified)
Log EC50 [1]: -5.87

CC(Cl)(Cl)C(NC(=O)c1cccc(Cl)c1)N/C(=N/C#N)Nc1ccc(C(F)(F)F)nc1 (stereo unspecified)
Log EC50 [1]: -5.28

Cc1cccc(C(=O)NC(N/C(=N/C#N)Nc2ccc(Cl)nc2)C(C)(Cl)Cl)c1 (stereo unspecified)
Log EC50 [1]: -5.42

CC(Cl)(Cl)C(NC(=O)c1ccc(C(F)(F)F)cc1)N/C(=N/C#N)Nc1ccc(C(F)(F)F)nc1 (stereo unspecified)
Log EC50 [1]: -5.65

CC(Cl)(Cl)C(NC(=O)c1ccc(Cl)cc1)N/C(=N/C#N)Nc1ccc(C(F)(F)F)nc1 (stereo unspecified)
Log EC50 [1]: -5.78

CC(O)(C(=O)Nc1ccc(C(=O)c2ccccc2)cc1)C(F)(F)F (single isomer, unassigned) [ZD-6169]
half-life [7]: 1.9 h | clearance [8]: 11.2 mL/min/kg | Tmax [9]: 0.4 h | half-life [10]: 1.6 h | bioavailability [11]: 43%

CC(Cl)(Cl)C(NC(=O)c1ccc(Cl)cc1)N/C(=N/C#N)Nc1cncc(Br)c1 (stereo unspecified)
Log EC50 [1]: -6.23

CC(Cl)(Cl)C(NC(=O)c1cc(Cl)cc(Cl)c1)N/C(=N/C#N)Nc1ccc(C(F)(F)F)nc1 (stereo unspecified)
Log EC50 [1]: -5.7

CC(Cl)(Cl)C(NC(=O)c1cccc(F)c1)N/C(=N/C#N)Nc1ccc(Cl)nc1 (stereo unspecified)
Log EC50 [1]: -5.68

CC(Cl)(Cl)C(NC(=O)c1ccc(F)cc1)N/C(=N/C#N)Nc1ccc(C(F)(F)F)nc1 (stereo unspecified)
Log EC50 [1]: -6.02

COc1ncccc1N/C(=N\C#N)NC(NC(=O)c1ccc(Cl)cc1)C(C)(Cl)Cl (stereo unspecified)
Log EC50 [1]: -6.6

Cc1cccc(C(=O)NC(N/C(=N/C#N)Nc2ccc(C(F)(F)F)nc2)C(C)(Cl)Cl)c1 (stereo unspecified)
Log EC50 [1]: -5.94

CC(Cl)(Cl)C(NC(=O)c1cccc(F)c1)N/C(=N/C#N)Nc1ccc(C(F)(F)F)nc1 (stereo unspecified)
Log EC50 [1]: -5.71

CC(Cl)(Cl)C(NC(=O)c1ccc(Cl)cc1)NC(=NC#N)Nc1ccc(Cl)nc1 (stereo unspecified)
half-life [2]: 9.9 h | clearance [3]: 2.17 mL/min/kg | Tmax [4]: 0.4 h | half-life [5]: 15 h | bioavailability [6]: 100%

CC(Cl)(Cl)C(NC(=O)c1cccs1)N/C(=N/C#N)Nc1ccc(C(F)(F)F)nc1 (stereo unspecified)
Log EC50 [1]: -5.44

CC(Cl)(Cl)C(NC(=O)c1cccc(Cl)c1)N/C(=N/C#N)Nc1ccc(Cl)nc1 (stereo unspecified)
Log EC50 [1]: -5.35

CC(Cl)(Cl)C(NC(=O)c1ccc(Cl)cc1)N/C(=N/C#N)Nc1cccnc1Cl (stereo unspecified)
Log EC50 [1]: -6.16

CC(Cl)(Cl)C(NC(=O)c1ccc(Cl)cc1)N/C(=N/C#N)Nc1ccccc1F (stereo unspecified)
Log EC50 [1]: -5.98

CC(Cl)(Cl)[C@@H](NC(=O)c1ccc(Cl)cc1)N/C(=N/C#N)Nc1cccnc1
Log EC50 [1]: -5.26

CC(Cl)(Cl)C(NC(=O)c1ccc(Cl)cc1)N/C(=N/C#N)Nc1ccc(Cl)nc1 (stereo unspecified)
Activity (Sus scrofa [12]): Dose-dependent effect | Activity (Sus scrofa [13]): 19.7% | Activity (Sus scrofa [14]): 90.7% | Activity (Sus scrofa [15]): 1.4% | Activity (Sus scrofa [16]): 36% | EC50 (Portal vein): 813 nM
